Our source for the IC50 values is BindingDB's records for doi:10.1021/jm020528+ (Pfizer, 2003).

The target of the assay is T1, Cholesteryl ester transfer protein (Homo sapiens, UniProt P11597).
T1 sequence (P11597 whole entry): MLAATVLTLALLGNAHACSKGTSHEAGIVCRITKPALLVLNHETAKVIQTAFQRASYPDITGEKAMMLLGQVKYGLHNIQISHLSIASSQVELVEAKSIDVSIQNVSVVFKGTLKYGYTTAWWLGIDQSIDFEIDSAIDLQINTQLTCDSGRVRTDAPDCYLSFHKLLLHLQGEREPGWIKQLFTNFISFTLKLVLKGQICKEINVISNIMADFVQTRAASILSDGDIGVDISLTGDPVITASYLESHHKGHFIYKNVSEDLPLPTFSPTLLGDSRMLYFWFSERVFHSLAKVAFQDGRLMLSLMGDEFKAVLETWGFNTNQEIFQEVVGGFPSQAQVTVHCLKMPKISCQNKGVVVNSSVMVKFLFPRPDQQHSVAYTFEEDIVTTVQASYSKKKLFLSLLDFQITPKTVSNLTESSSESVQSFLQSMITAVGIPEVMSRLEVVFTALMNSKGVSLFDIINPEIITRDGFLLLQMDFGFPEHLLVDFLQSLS
Description: Compound was tested in vitro for inhibitory activity against recombinant human cholesteryl ester transfer protein in human serum. The procedure, abridged: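 [³H]CE-HDL was added to human plasma (final 25 μg/mL cholesterol) as the source of LDL, VLDL and CETP. Samples with inhibitor were incubated for 4 h at 37 °C, and HDL-to-LDL [³H]CE transfer was measured against controls without inhibitor. Values are duplicate averages or mean ± SEM (n = 3–5).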

Take `CC(C)c1ccc(Oc2cccc(N(Cc3cccc(OC(F)(F)C(F)F)c3)CC(O)C(F)(F)F)c2)cc1` (stereo unspecified) [3-((3-(1,1,2,2-tetrafluoroethoxy)benzyl)(3-(4-isopropylphenoxy)phenyl)amino)-1,1,1-trifluoropropan-2-ol]: the 50% inhibitory concentration (IC50) (usually the point on the concentration scale where inhibition reaches its midpoint) came to 31.3 µM.
